Entries after “also recorded” stand apart in the source; their conditions may differ. Values belong to the molecule of their own block, whether it stands above or below them.
Assays:
mGlu3 [1] = target: T1, mGlu3 (Rattus norvegicus, UniProt P31422); experiment: mGlu3 calcium mobilization assay; assay type: cell-based
rat microsomal clearance = assay type: in vitro ADME; conditions: for Rat CLHEP: predicted hepatic clearance in vitro; for Rat CLHEP / CLint scaled at 1 µM: rat; for CLint scaled at 1 µM: microsomes
rat IV PK = assay type: in vivo; conditions: plasma
mGlu3 [2] = target: T1, mGlu3; conditions: cited from earlier work
mGlu1 = mGlu1 (Homo sapiens, UniProt Q13255); experiment: mGluR selectivity, mGlu1; assay type: cell-based
mGlu4 = mGlu4 (Homo sapiens, UniProt Q14833); experiment: mGluR selectivity, mGlu4; assay type: cell-based
mGlu5 = mGlu5 (Homo sapiens, UniProt P41594); experiment: mGluR selectivity, mGlu5; assay type: cell-based
mGlu6 = mGlu6 (Homo sapiens, UniProt O15303); experiment: mGluR selectivity, mGlu6; assay type: cell-based
mGlu6, sequence (O15303 25-877): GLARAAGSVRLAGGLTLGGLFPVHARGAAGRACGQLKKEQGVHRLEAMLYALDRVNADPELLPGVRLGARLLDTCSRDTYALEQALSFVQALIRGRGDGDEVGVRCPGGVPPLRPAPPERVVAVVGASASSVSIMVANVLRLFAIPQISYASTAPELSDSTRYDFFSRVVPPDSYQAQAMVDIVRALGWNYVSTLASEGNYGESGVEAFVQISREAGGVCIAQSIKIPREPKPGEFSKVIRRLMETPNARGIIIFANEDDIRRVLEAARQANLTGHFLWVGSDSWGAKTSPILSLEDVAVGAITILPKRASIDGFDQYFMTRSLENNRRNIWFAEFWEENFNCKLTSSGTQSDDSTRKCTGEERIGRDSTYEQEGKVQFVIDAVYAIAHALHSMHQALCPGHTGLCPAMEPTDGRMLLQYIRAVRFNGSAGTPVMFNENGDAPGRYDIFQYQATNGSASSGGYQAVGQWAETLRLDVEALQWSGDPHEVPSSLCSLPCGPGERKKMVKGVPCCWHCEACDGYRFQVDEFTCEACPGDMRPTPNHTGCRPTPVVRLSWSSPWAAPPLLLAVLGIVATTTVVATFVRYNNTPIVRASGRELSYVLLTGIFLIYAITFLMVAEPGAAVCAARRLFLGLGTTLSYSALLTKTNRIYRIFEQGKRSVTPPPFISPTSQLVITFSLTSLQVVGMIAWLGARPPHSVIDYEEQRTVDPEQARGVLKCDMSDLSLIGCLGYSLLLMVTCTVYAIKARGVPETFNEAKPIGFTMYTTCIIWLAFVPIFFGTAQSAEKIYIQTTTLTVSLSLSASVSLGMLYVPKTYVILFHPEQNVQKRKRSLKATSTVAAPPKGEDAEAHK

mGlu7 = mGlu7 (Homo sapiens, UniProt Q14831); experiment: mGluR selectivity, mGlu7; assay type: cell-based
mGlu7, sequence (Q14831 35-915): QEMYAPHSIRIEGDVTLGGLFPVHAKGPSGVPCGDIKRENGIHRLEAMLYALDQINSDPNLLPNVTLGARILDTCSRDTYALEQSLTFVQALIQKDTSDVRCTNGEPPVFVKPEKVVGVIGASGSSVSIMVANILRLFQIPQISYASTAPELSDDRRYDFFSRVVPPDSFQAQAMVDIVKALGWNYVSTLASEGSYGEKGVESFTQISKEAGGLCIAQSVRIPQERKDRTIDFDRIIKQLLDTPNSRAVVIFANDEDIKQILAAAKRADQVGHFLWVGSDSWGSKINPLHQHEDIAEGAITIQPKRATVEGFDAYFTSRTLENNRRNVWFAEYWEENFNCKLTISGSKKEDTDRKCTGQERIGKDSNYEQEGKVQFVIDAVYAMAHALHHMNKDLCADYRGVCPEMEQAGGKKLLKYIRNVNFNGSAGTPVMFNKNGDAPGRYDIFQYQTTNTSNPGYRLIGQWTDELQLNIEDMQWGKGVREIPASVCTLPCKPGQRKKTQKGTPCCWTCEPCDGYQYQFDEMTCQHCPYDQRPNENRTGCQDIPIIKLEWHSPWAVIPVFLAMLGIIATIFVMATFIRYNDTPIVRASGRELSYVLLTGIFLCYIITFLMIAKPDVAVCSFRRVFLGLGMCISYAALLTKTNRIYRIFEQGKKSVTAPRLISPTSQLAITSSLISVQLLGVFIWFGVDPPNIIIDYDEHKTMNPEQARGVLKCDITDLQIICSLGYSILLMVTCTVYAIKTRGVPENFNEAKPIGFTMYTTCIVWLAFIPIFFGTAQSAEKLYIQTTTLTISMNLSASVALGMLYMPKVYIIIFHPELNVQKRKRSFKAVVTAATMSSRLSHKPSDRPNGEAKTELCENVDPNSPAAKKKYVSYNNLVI

mGlu8 = mGlu8 (Homo sapiens, UniProt O00222); experiment: mGluR selectivity, mGlu8; assay type: cell-based
mGlu8, sequence (O00222 34-908): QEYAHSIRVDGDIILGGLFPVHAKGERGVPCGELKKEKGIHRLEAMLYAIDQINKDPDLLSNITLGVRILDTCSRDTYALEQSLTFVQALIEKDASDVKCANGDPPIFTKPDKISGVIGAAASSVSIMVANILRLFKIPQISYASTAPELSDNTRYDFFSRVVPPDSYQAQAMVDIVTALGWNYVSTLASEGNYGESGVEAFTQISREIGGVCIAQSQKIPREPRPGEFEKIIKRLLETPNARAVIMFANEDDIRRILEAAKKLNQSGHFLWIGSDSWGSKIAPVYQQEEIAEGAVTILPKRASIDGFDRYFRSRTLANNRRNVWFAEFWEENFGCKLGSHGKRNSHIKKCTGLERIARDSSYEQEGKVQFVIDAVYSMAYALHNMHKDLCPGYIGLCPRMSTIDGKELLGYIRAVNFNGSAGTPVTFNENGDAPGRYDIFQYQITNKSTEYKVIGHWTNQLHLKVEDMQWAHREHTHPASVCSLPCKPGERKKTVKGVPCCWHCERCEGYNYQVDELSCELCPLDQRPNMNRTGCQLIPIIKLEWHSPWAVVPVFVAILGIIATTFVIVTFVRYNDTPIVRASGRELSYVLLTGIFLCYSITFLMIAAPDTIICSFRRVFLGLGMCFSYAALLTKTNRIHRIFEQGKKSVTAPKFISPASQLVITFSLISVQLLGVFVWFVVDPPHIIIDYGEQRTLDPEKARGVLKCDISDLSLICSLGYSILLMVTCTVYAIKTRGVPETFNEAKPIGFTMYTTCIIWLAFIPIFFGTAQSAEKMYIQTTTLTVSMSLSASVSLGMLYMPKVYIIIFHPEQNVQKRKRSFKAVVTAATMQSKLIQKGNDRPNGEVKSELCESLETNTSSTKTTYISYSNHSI

mGlu3 [3] = target: T1, mGlu3; experiment: progressive fold shift assay with glutamate; assay type: cell-based
mGlu3 [4] = target: T1, mGlu3; experiment: probe dependence, glutamate vs LY379268; assay type: cell-based; conditions: glutamate vs LY379268 as agonist
[5] = human microsomal clearance; assay type: in vitro ADME
DAT = DAT (Homo sapiens, UniProt Q01959); experiment: functional activity at DAT
DAT, sequence (Q01959 whole entry): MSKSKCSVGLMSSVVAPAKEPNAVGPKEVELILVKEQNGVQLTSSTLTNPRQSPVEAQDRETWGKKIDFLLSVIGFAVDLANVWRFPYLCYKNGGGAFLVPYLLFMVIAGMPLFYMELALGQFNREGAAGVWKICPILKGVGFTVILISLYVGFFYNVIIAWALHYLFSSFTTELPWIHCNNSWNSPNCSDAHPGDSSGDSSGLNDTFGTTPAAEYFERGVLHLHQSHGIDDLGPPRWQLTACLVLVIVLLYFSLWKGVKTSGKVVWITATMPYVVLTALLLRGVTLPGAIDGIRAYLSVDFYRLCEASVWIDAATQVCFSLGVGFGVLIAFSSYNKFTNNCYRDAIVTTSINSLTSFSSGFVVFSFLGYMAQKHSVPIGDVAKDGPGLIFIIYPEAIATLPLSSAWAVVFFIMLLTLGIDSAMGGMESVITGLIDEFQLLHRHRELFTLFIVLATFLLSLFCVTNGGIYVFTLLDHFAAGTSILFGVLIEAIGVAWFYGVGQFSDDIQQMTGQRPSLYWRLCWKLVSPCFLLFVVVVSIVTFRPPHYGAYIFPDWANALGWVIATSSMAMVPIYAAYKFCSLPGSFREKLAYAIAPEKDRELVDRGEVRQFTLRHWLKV

5-HT2B = 5-HT2B (Homo sapiens, UniProt P41595); experiment: functional activity at 5-HT2B
5-HT2B, sequence (P41595 whole entry): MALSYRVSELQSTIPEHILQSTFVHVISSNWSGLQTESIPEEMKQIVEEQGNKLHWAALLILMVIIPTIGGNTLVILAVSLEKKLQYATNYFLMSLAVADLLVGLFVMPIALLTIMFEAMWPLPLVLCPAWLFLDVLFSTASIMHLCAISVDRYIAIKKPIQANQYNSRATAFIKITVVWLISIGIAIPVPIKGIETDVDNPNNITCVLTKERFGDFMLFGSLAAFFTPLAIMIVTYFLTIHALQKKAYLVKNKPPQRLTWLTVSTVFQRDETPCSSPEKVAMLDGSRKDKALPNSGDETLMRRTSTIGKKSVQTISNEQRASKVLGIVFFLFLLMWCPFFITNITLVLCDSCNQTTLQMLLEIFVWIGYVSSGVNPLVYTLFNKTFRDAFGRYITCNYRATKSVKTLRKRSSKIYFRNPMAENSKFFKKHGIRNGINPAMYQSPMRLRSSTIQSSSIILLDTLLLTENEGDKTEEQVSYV

[6] = mouse tissue distribution study; assay type: in vivo; conditions: cassette, IP
Method in brief: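 Mice received the test compounds together as a cassette by intraperitoneal injection. Plasma and brain tissue were then analysed by LC/MS/MS to measure compound exposure in each and derive the brain-to-plasma ratio.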

in vivo rat PK = conditions: 10 mg/kg
[7] = metabolite identification; assay type: in vitro ADME

T1 sequence (P31422 23-879): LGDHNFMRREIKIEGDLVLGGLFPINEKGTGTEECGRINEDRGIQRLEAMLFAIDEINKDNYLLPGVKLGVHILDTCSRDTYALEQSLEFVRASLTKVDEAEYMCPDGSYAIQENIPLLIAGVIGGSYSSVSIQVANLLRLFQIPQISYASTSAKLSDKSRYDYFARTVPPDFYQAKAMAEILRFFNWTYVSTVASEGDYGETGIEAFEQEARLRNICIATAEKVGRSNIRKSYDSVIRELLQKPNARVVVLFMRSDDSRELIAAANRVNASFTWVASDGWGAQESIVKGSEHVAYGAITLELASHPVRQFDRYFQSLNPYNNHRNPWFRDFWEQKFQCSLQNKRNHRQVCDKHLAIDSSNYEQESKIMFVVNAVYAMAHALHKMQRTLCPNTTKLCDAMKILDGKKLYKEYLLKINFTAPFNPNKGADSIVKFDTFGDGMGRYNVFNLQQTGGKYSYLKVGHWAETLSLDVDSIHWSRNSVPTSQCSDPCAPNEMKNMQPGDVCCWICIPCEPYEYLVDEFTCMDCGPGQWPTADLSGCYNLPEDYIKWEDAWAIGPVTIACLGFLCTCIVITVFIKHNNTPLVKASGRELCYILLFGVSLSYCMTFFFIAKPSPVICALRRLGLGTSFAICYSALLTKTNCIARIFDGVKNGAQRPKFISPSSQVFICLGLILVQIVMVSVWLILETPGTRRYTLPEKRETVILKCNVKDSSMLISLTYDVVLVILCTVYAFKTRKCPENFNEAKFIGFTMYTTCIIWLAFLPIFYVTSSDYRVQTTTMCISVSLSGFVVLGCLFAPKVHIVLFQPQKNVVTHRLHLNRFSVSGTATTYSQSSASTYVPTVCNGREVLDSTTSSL

mGlu3 NAM activity (in words) (mGlu3 [1]): lost
SMILES: COc1ccc(C#Cc2ccc(C(=O)N3CCCC(OC)C3)cc2)cc1 (centres unmarked) [8b]

Rat CLHEP (rat microsomal clearance): 40.7 mL/min/kg
CLint scaled at 1 µM (rat microsomal clearance): 97.3 mL/min/kg
Vd (rat IV PK): 0.21 L/kg
clearance (rat IV PK): 3.3 mL/min/kg
SMILES: [2H]C([2H])([2H])Oc1ccc(C#Cc2ccc(C(=O)N3CCC[C@@H](O)C3)cc2)cc1 [compound 11]

SMILES: COc1ccc(C#Cc2ccc(C(=O)N3CCC[C@@H](CO)C3)cc2)cc1 [compound 3]
selectivity vs. mGlu2 (mGlu3 [2]): > 15 fold

mGlu3 NAM activity (in words) (mGlu3 [1]): sub-micromolar
SMILES: COc1ccc(C#Cc2ccc(C(=O)N3CCC[C@@H](O)C3)cc2F)cc1 [compound 10]

mGlu3 NAM activity (in words) (mGlu3 [1]): sub-micromolar
IC50 (mGlu1): > 30 µM
IC50 (mGlu4): > 30 µM
IC50 (mGlu5): > 30 µM
IC50 (mGlu6): > 30 µM
IC50 (mGlu7): > 30 µM
IC50 (mGlu8): > 30 µM
Rat CLHEP (rat microsomal clearance): 54.1 mL/min/kg
CLint scaled at 1 µM (rat microsomal clearance): 239 mL/min/kg
stability in rat microsomes (rat microsomal clearance; words): unstable
Human CLHEP ([5]; predicted hepatic clearance in vitro, human): 18.9 mL/min/kg
stability in human microsomes ([5]; words): unstable
functional activity at DAT (DAT): no functional activity
functional activity at 5-HT2B (5-HT2B): no functional activity
BrainAUC [6]: 3.37 µM
plasmaAUC [6]: 3.71 µM
Brain AUC0-6 (in vivo rat PK; IP, 0-6 h): 9.6 µM·h
Kp (in vivo rat PK; brain and plasma, ip): 0.3
AUC(0-t) (in vivo rat PK; plasma, ip): 33.1 µM·h
Vd (rat IV PK): 0.21 L/kg
clearance (rat IV PK): 5.2 mL/min/kg
major metabolite [7]: P450-mediated O-demethylation
SMILES: COc1ccc(C#Cc2ccc(C(=O)N3CCC[C@@H](O)C3)c(F)c2)cc1 [compound 9]
mode of antagonism with respect to glutamate (mGlu3 [3]): non-competitive antagonism; also recorded: non-competitive decrease in the EC80
probe dependence (mGlu3 [4]): no differences; also recorded: equipotent and efficacious

Rat CLHEP (rat microsomal clearance): 35.9 mL/min/kg
Vd (rat IV PK): 0.18 L/kg
clearance (rat IV PK): 2.9 mL/min/kg
SMILES: [2H]C([2H])([2H])Oc1ccc(C#Cc2ccc(C(=O)N3CCC[C@@H](O)C3)c(F)c2)cc1 [compound 12]

Rat CLHEP (rat microsomal clearance): 52.7 mL/min/kg
CLint scaled at 1 µM (rat microsomal clearance): 214 mL/min/kg
Vd (rat IV PK): 0.22 L/kg
clearance (rat IV PK): 6.2 mL/min/kg
SMILES: COc1ccc(C#Cc2ccc(C(=O)N3CCC[C@@H](O)C3)cc2)cc1 [8d]
